HGIII-sPLA2 inh: Inhibits HGIII-sPLA2 liposome hydrolysis, primary screen. Q9NZ20. QFRET BODIPY PC-A2 liposome hydrolysis, fluorescence. inhibition, % at 12.2 µM. 0.56% of 370,000 active;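 active = inhibition above mean plus 3 SD of compounds lying within the high and low control bounds, cut at about 19% in these data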;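 also: 0% = median of test compound wells and 100% = no enzyme DMSO wells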
Target sequence (Q9NZ20 whole entry, looked up): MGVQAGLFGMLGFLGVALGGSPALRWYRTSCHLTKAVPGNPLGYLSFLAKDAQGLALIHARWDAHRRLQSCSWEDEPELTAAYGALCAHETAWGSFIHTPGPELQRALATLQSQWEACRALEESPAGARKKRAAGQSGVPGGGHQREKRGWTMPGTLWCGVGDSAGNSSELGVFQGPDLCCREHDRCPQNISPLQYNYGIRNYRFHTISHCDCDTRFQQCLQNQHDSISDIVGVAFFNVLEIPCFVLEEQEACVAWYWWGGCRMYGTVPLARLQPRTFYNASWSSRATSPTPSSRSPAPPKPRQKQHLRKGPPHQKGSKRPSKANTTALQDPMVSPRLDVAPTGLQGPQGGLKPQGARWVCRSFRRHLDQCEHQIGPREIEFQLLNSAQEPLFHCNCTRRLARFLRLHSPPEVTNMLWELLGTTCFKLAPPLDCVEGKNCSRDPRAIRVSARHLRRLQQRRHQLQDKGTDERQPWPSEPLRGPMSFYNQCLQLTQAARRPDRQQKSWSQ
ASAP1 inh: inhibitors of human ASAP1 ArfGAP activity; Q9ULH1; ASAP1-stimulated ARF1 GTP hydrolysis, GDP FP detection; inhibition, % at 16.5 µM; 0.19% of 360,000 active; in the data active = inhibition above about 25%;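 also: 0% = vehicle with enzyme and substrate and 100% = no enzyme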
bovine MsrA act: activators of bovine methionine sulfoxide reductase A | purified bovine MsrA, absorbance read-out | AID 602163 | activation, % at 10.6 µM | 0.3% of 360,000 active; in the data active = activation above about 7.5%;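 also: 0% = vehicle and 100% = reference activator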
MsrA inh: inhibitors of bovine MsrA. purified bovine MsrA, absorbance read-out. inhibition, % at 15.5 µM. 0.75% of 360,000 active; in the data active = inhibition above about 4.5%;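 also: 0% = vehicle wells with enzyme and 100% = reference inhibitor wells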
ARFGAP1 inh: inhibits rat ARF GTPase activating protein 1. AID 651572. 0.26% of 360,000 active. inhibition, % at 16.5 µM. Q62848. Arfgap1-stimulated ARF1 GTP hydrolysis, GDP FP detection;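 active = inhibition above a per-plate limit, mean inhibition of low control wells plus 3 SD, cut at about 25% in these data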;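 also: 0% = DMSO wells with enzyme and 100% = wells lacking Arfgap1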
Target sequence (Q62848 1-136 limits assumed): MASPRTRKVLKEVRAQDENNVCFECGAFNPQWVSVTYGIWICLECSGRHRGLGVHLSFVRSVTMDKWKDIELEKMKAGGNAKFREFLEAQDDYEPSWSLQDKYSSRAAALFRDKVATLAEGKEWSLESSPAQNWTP
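Repeats: one replicate per compound; assay system: rat Arfgap1 catalytic domain, aa 1-136; times: enzyme reaction 120 min at 25 °C after 20 min preincubation; detection: FP of antibody-bound GDP Alexa 633 tracer, ex 620/em 688 nm; benchmarks: high control wells lacking Arfgap1, low control full reaction with DMSO; reagent: human ARF1(Δ1-17)-GTP substrate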
Rev-erbA mod: modulators of human Rev-erb alpha DNA binding. P20393. Rev-erbα–FITC-DNA binding, fluorescence polarization, 90 min. activity, % at 10 µM. 0.79% of 370,000 active. AID 1259318;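 active = activity above about 14%, limit read from the data; passing the limit was not always enough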;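 also: 0% = DMSO wells with 35 nM protein and 100% = DMSO wells with 750 nM protein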
NR1D1 mod conf: confirmation of modulators of human Rev-erb alpha DNA binding; Rev-erb alpha FITC-DNA binding, fluorescence polarization, 90 min; shares compounds with Rev-erbA mod; 61% of 3,000 active; AID 1259319; activation, % at 25 µM;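 active = activation at or above a set limit, or at least 3 SD above the negative control mean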;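 also: 0% = 35 nM protein with DMSO and 100% = 750 nM protein high control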
RORg counter: affects RORgamma DNA binding in a Rev-erb alpha counter-screen; shares compounds with Rev-erbA mod; purified RORgamma protein-FITC-DNA binding, fluorescence polarization; IC50, µM; 8% of 910 active;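 active = Compounds whose fitted half-maximal concentration for disrupting protein-DNA binding is below 10 micromolar; the record names Rev-erb in its text, so the target is in doubt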
* marks the source's active call; other numbers are inactive results. Hits are enriched below; roughly 2.7% of the tested compounds scored in any of these assays.

Results for COc1ccc(Nc2nc3cc(C)ccc3cc2C#N)c(OC)c1 ?
HGIII-sPLA2 inh: 2.3; ASAP1 inh: -6.0; bovine MsrA act: -1.2; MsrA inh: 0.1; ARFGAP1 inh: 6.1; Rev-erbA mod: 1.1

What do the screens show for `CCCCNC[C@@]12CO[C@H](c3ccc(Cl)cc3)N1[C@@H](c1ccc(Cl)cc1)SC2`?
HGIII-sPLA2 inh: -3.0; Rev-erbA mod: 3.5

Results for COc1ccc(-n2nc3ccc(NS(C)(=O)=O)cc3n2)cc1Cl ?
HGIII-sPLA2 inh: -19.6; ASAP1 inh: -11.2; bovine MsrA act: -2.2; MsrA inh: 0.6; ARFGAP1 inh: 1.6; Rev-erbA mod: 22.9*; NR1D1 mod conf: 17.9*

How did COC(=O)c1cc2c(-c3ccccc3)cc3ccccn3c-2c1C(=O)OC do in these assays?
HGIII-sPLA2 inh: 2.8; ASAP1 inh: 0.3; bovine MsrA act: -10.8; MsrA inh: 1.1; ARFGAP1 inh: -3.7; Rev-erbA mod: -4.0

Results for O=C(O)c1ccc(Nc2nc(-c3ccccc3)cs2)cc1 ?
HGIII-sPLA2 inh: -14.5; ASAP1 inh: 2.8; bovine MsrA act: -3.4; MsrA inh: 1.4; ARFGAP1 inh: -3.0; Rev-erbA mod: -7.0

Results for CCOC(=O)c1oc2ccccc2c1NC(=O)COc1cccc(OC)c1 ?
HGIII-sPLA2 inh: 6.3; ASAP1 inh: 0.3; bovine MsrA act: -4.4; MsrA inh: 0.4; ARFGAP1 inh: -9.6; Rev-erbA mod: 23.3*; NR1D1 mod conf: 3.8

How did Clc1ccc(CN2CCN(N=Cc3ccncc3)CC2)cc1 do in these assays?
HGIII-sPLA2 inh: 2.9; Rev-erbA mod: 7.2

How did CCc1cc2c(=O)[nH]c(Cc3ccc(Cl)cc3)nc2s1 do in these assays?
HGIII-sPLA2 inh: 3.1; ASAP1 inh: -6.2; bovine MsrA act: -3.8; MsrA inh: 0.8; ARFGAP1 inh: 11.5; Rev-erbA mod: 19.2*; NR1D1 mod conf: 18.0*

What do the screens show for `COc1cccc(CNC(=O)c2nnn(CC(=O)Nc3ccc(Br)cc3)c2N)c1`?
HGIII-sPLA2 inh: -5.4; ASAP1 inh: 11.0; bovine MsrA act: -0.3; MsrA inh: -0.5; ARFGAP1 inh: -1.3; Rev-erbA mod: 19.3*; NR1D1 mod conf: 5.7

Results for Clc1ccc([C@H]2OC[C@@]3(CNCCc4c[nH]c5ccccc45)CS[C@H](c4ccc(Cl)cc4)N23)cc1 ?
HGIII-sPLA2 inh: -3.8; Rev-erbA mod: -1.4

What do the screens show for `CCN1C(=O)/C(=C/C=C2/SCCN2C)SC1=S`?
HGIII-sPLA2 inh: -8.6; ASAP1 inh: 1.9; bovine MsrA act: -12.5; MsrA inh: 0.3; ARFGAP1 inh: -3.6; Rev-erbA mod: 77.7*; NR1D1 mod conf: 148.4*; RORg counter: inactive

What do the screens show for `CN(C(=O)COC(=O)c1cc(-c2ccc(Cl)s2)nc2ccccc12)C1CCS(=O)(=O)C1` (stereo not drawn)?
HGIII-sPLA2 inh: -3.8; ASAP1 inh: -0.5; bovine MsrA act: -6.1; MsrA inh: -0.9; ARFGAP1 inh: -5.9; Rev-erbA mod: 51.3*; NR1D1 mod conf: 13.0

What do the screens show for `CC(COc1cccc(C#N)c1)CN1CCC(C(O)(c2ccccc2)c2ccccc2)CC1` (stereo not drawn)?
HGIII-sPLA2 inh: -9.8; Rev-erbA mod: 0.2

What do the screens show for `Cc1nn2c(N)c(-c3ccccc3)cnc2c1-c1ccccc1`?
HGIII-sPLA2 inh: -0.8; ASAP1 inh: 4.1; bovine MsrA act: -2.2; MsrA inh: -0.6; ARFGAP1 inh: -0.3; Rev-erbA mod: 18.5*; NR1D1 mod conf: 2.8

What do the screens show for `CCOc1ccc(/C=C/c2nc(C#N)c(NCCCOC)o2)cc1`?
HGIII-sPLA2 inh: 4.9; ASAP1 inh: 6.8; bovine MsrA act: -0.6; MsrA inh: 3.5; ARFGAP1 inh: 8.2; Rev-erbA mod: -6.2

Results for CN1Cc2nnn(Cc3ccccc3)c2-c2ccccc2S1(=O)=O ?
HGIII-sPLA2 inh: 6.3; Rev-erbA mod: 0.1

What do the screens show for `Cc1cc(C)c(Cn2c3ccccc3c3cnn(CC(=O)NCc4ccccn4)c(=O)c32)c(C)c1`?
HGIII-sPLA2 inh: -10.3; ASAP1 inh: 6.3; bovine MsrA act: -1.8; MsrA inh: -0.5; ARFGAP1 inh: -7.1; Rev-erbA mod: 38.5*; NR1D1 mod conf: 18.2*

Results for CCOc1ccc(CNC(=O)CS(=O)(=O)Cc2nc(-c3ccc(OC)cc3)oc2C)cc1 ?
HGIII-sPLA2 inh: -13.6; ASAP1 inh: 5.7; bovine MsrA act: -0.2; MsrA inh: -0.5; ARFGAP1 inh: -7.0; Rev-erbA mod: 26.3*; NR1D1 mod conf: 7.7

How did CCn1c2ccccc2c2cc(C=NNC(=O)CSc3nc4ccccc4c(=O)n3-c3ccccc3)ccc21 do in these assays?
HGIII-sPLA2 inh: -1.7; Rev-erbA mod: -5.5

What do the screens show for `O=C(NNC(=S)NC(=O)c1cccs1)c1ccc(O)cc1`?
HGIII-sPLA2 inh: 8.6; ASAP1 inh: -2.3; bovine MsrA act: -0.6; MsrA inh: 1.4; ARFGAP1 inh: 11.9; Rev-erbA mod: -0.2

How did O=C(CCn1nnc2ccccc21)Nc1nnc(-c2ccccc2F)s1 do in these assays?
HGIII-sPLA2 inh: -2.8; ASAP1 inh: 2.0; bovine MsrA act: 3.2; MsrA inh: 0.7; ARFGAP1 inh: 3.5; Rev-erbA mod: 28.2*; NR1D1 mod conf: 16.8

What do the screens show for `N=C(SC1CC(=O)N(c2ccc(F)cc2)C1=O)N1N=C(c2ccccc2)CC1c1ccccc1` (stereo not drawn)?
HGIII-sPLA2 inh: -3.0; ASAP1 inh: 6.3; bovine MsrA act: -11.2; MsrA inh: -0.4; ARFGAP1 inh: 4.2; Rev-erbA mod: 19.1*; NR1D1 mod conf: 0.4

How did CC(C)CN1C(=O)[C@@]2(CC(=O)N(C)C2c2ccccc2)c2cc(-n3cc(CCCC#N)nn3)ccc21 (stereo partly drawn) do in these assays?
HGIII-sPLA2 inh: -6.2; Rev-erbA mod: 3.0

Results for CCCn1c(NC(=O)c2ccccc2)nc(Cc2ccccc2)c1Cc1ccccc1 ?
HGIII-sPLA2 inh: 6.9; Rev-erbA mod: -6.8
